Measurements taken from ChEMBL document CHEMBL1125596, “3-Alkyl-4-aminobutyric acids: the first class of anticonvulsant agents that activates L-glutamic acid decarboxylase” (1991).

Key:
[1] = Tested for activation of Glutamate decarboxylase; the ratio of Vmax in the presence of activators to the Vmax in the absence of activators at a concentration of 1.0 mM.
In short: (§1)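 Purified GAD (57 µg; sp act. 7.8 nmol/min·mg), 50 mM potassium phosphate pH 7.2, 37 °C, 60 min. Substrate L-glutamate 0.5–0.10 mM spiked with [1-14C]-L-glutamate. Activator at 2.5–0.05 mM. Reaction quenched with 6 M H2SO4; released 14CO2 trapped in KOH center well and counted. Vmax taken from 1/dpm vs 1/[glutamate] plots. Activation is Vmax(+activator)/Vmax(none) ×100%.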

[2] = Compound was tested for anticonvulsant activity in Mice by iv administration at the dose of 100 mg/kg; 0/10; assay type: functional, Mus musculus
In short: (§2)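 Male CF-1 mice (20-28 g), compound given iv. 120 min later, low-intensity corneal electroshock (17 mA base-to-peak sinusoidal, 0.2 s). Protection was scored as prevention of hindlimb tonic extensor seizure and reported as number protected/number tested.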

[3] = Tested for activation of Glutamate decarboxylase; the ratio of Vmax in the presence of activators to the Vmax in the absence of activators at a concentration of 2.5 mM.; in short: as §1
[4] = Tested for activation of Glutamate decarboxylase; the ratio of Vmax in the presence of activators to the Vmax in the absence of activators at a concentration of 250 uM.; in short: as §1
[5] = Compound was tested for anticonvulsant activity in Mice by iv administration at the dose of 100 mg/kg; 2/10; assay type: functional, Mus musculus; in short: as §2
[6] = Compound was tested for anticonvulsant activity in Mice by iv administration at the dose of 14.4 mg/kg; 9/10; assay type: functional, Mus musculus; in short: as §2
[7] = Compound was tested for activation of Glutamate decarboxylase which is the ratio of Vmax in the presence of activators to the Vmax in the absence of activators at a concentration of 100 uM.; in short: as §1
[8] = Compound was tested for activation of Glutamate decarboxylase which is the ratio of Vmax in the presence of activators to the Vmax in the absence of activators at a concentration of 500 uM.; in short: as §1
[9] = Compound was tested for anticonvulsant activity in Mice by iv administration at the dose of 100 mg/kg; 3/5; assay type: functional, Mus musculus; in short: as §2
[10] = Compound was tested for activation of Glutamate decarboxylase which is the ratio of Vmax in the presence of activators to the Vmax in the absence of activators at a concentration of 50 uM.; in short: as §1
[11] = Compound was tested for anticonvulsant activity in Mice by iv administration at the dose of 100 mg/kg.; assay type: functional, Mus musculus; in short: as §2
[12] = Compound was tested for anticonvulsant activity in Mice by iv administration at the dose of 100 mg/kg; assay type: functional, Mus musculus; in short: as §2
[13] = Compound was tested for anticonvulsant activity in Mice by iv administration at the dose of 100 mg/kg; 6/10; assay type: functional, Mus musculus; in short: as §2
[14] = Compound was tested for anticonvulsant activity in Mice by iv administration at the dose of 30 mg/kg; 2/10; assay type: functional, Mus musculus; in short: as §2
[15] = Compound was tested for anticonvulsant activity in Mice by iv administration at the dose of 100 mg/kg; 4/10; assay type: functional, Mus musculus; in short: as §2
[16] = Compound was tested for anticonvulsant activity in Mice by iv administration at the dose of 100 mg/kg; 5/10; assay type: functional, Mus musculus; in short: as §2

| Structure (SMILES) | Activity [1] | Activity [3] | Activity [4] | further results |
| --- | --- | --- | --- | --- |
| CC(C)CCC(CN)CC(=O)O (stereo not drawn) | 118 | 142 | 109 | No. of animals protected [2]: 0 |
| CCCCC(CN)CC(=O)O (stereo not drawn) | 117 | 178 | 105 | No. of animals protected [5]: 2 |
| CC(C)CC(CN)CC(=O)O (stereo not drawn) |  |  | 109 | No. of animals protected [6]: 9 |
| CCCC(CCC)C(=O)O | 138 | 207 |  | Activity [7]: 115; Activity [8]: 124 |
| CCCC(CN)CC(=O)O (stereo not drawn) | 112 | 156 | 105 | No. of animals protected [9]: 3 |
| CC(CN)CC(=O)O (stereo not drawn) | 168 | 239 | 128 | Activity [7]: 118; Activity [10]: 107; No. of animals protected [11]: 3; Activity [8]: 142 |
| C[C@@H](CN)CC(=O)O | 202 | 327 |  | No. of animals protected [12]: 5; Activity [7]: 128; Activity [8]: 185 |
| CC(C)C(CN)CC(=O)O (stereo not drawn) | 108 | 140 | 104 | No. of animals protected [13]: 6 |
| CCC(C)C(CN)CC(=O)O (stereo not drawn) | 119 | 169 | 105 | No. of animals protected [14]: 2 |
| CCCCCNCC(N)=O | 170 | 230 | 126 |  |
| CC(C)(CN)CC(=O)O | 125 | 174 | 109 | No. of animals protected [11]: 8 |
| NCC(CC(=O)O)C1CCCCC1 (stereo not drawn) | 100 | 125 | 100 |  |
| CC(C)(C)CC(CN)CC(=O)O (stereo not drawn) | 181 | 279 | 130 | No. of animals protected [15]: 4 |
| NCC1(CC(=O)O)CCCCC1 | 145 | 178 | 105 |  |
| CC(C)(C)C(CN)CC(=O)O (stereo not drawn) | 174 | 295 |  | Activity [7]: 117; No. of animals protected [16]: 5; Activity [8]: 147 |
| C[C@H](CN)CC(=O)O | 118 | 170 | 103 | No. of animals protected [11]: 5 |
| CCC(CN)CC(=O)O (stereo not drawn) | 128 | 172 | 108 | No. of animals protected [11]: 5 |
